Series [1] addresses T1, Prostaglandin G/H synthase 1 (Ovis aries, UniProt P05979).
T1 sequence (P05979 whole entry): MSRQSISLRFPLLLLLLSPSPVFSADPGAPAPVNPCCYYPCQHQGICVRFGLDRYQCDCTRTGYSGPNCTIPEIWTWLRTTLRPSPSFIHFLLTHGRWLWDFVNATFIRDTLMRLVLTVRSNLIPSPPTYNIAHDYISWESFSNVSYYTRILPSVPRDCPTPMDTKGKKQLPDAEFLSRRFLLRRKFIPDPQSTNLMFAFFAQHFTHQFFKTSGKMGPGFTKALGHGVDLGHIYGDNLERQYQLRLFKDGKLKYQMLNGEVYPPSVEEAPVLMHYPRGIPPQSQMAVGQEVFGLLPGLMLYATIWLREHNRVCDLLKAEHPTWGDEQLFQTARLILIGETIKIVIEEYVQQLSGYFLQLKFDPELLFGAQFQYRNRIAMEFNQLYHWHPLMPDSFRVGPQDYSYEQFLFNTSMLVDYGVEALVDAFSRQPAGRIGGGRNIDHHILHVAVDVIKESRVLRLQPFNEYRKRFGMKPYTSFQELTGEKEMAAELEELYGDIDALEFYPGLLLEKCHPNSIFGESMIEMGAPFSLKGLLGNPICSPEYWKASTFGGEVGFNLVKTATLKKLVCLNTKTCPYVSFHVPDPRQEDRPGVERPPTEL
Kind of series: Inhibition of ovine COX1. In outline:
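Ovine COX-1 was tested in a cyclooxygenase inhibitor screening kit, following the manufacturer's procedure. Deviation from the mean was <10%.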

Series [2] deals with Rattus norvegicus. The series is described as follows: Antiinflammatory activity in rat assessed as inhibition of carrageenan-induced paw edema at 0.71 mmol/kg, po after 3 hrs relative to control. Type of series: functional. On the set-up: scale not given: the % may be the effect or the level left. The method, boiled down:
(§1)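 Rats were given an oral gavage suspension in 1% methylcellulose, at doses equimolar to the parent NSAID: 0.71, 0.32 or 0.01 mmol/kg. Controls received an equal volume of vehicle. Carrageenan-induced paw edema was read 3 h after dosing. Activity is the % decrease in the inflammatory response versus the vehicle group.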
(In the carrageenan paw model, swelling and tenderness develop within hours.)

The nature of series [3]: Lipophilicity, log P of the compound. Type of series: physicochemical. The settings on record: octanol/water. In outline:
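Log P is a theoretical n-octanol/water distribution coefficient, calculated rather than measured.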

For series [4], the system named is Rattus norvegicus. Kind of series: Ulcerogenic effect in rat assessed as gastric ulcer overall length at 1.4 mmol/kg, po administered for 6 hrs. Type of series: toxicity, organism-based, Stomach. To be noted: in vivo. In outline: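 Rats fasted 24 h with water allowed, then given a suspension in 1.2 mL 1% methylcellulose by gavage. Controls received vehicle. At 6 h, CO2 euthanasia. Stomachs were opened along the greater curvature, rinsed and put on ice. Ulcers were counted and measured under a magnifier (≤1 mm = 1, 1–2 mm = 2, >2 mm = length). Ulcer index = summed length per stomach averaged over n = 4, ±SEM.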

Series [5] deals with Rattus norvegicus. Kind of series: Antiinflammatory activity in rat assessed as inhibition of carrageenan-induced paw edema at 0.32 mmol/kg, po after 3 hrs relative to control. Also on record: scale not given: the % may be the effect or the level left. Type of series: functional. In outline:
as §1

Series [6] has as its system Rattus norvegicus. Kind of series: Antiinflammatory activity in rat assessed as inhibition of carrageenan-induced paw edema at 0.01 mmol/kg, po after 3 hrs relative to control. Type of series: functional. On the set-up: scale not given: the % may be the effect or the level left. The method, boiled down:
as §1

For series [7], the system named is Rattus norvegicus. Kind of series: Ulcerogenic effect in rat assessed as gastric ulcer overall length at 0.08 mmol/kg, po administered for 6 hrs. Type of series: toxicity, organism-based, Stomach. The settings on record: in vivo. The method, boiled down:
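Rats were fasted 24 h with water allowed, then dosed orally at 0.08 mmol/kg as a suspension in 1% methylcellulose. Controls received vehicle. After 6 h, animals were killed by CO2 and stomachs opened along the greater curvature, rinsed and kept on ice. Each ulcer was measured along its greatest length under a magnifier. Ulcer index is the total ulcer length per stomach averaged over n = 4, ±SEM.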

Series [8] has as its system Rattus norvegicus. The series is described as follows: Antiinflammatory activity in po dosed rat assessed as inhibition of carrageenan-induced paw edema after 3 hrs. Type of series: functional. The settings on record: read-out: ID50 (the source's name). In outline: as §1

With `CC(=O)Oc1ccccc1C(=O)Oc1ccc(CCO)cc1`, the IC50 (commonly the midpoint of a concentration-inhibition curve) in series [1] was found to be 0.03 µM. In addition, the Activity in the series with Rattus norvegicus [2] amounted to 58%. In addition, in series [3], the logP (in general, the decadic logarithm of the partition coefficient of the neutral form, usually between octanol and water) was 2. The UI with Rattus norvegicus [4] came out at 2.6 mm.

As to `CC(C)Cc1ccc(C(C)C(=O)Oc2ccc(CCO)cc2)cc1` (stereo not given), the IC50 in series [1] stood at 6.44 µM. The Activity with Rattus norvegicus [5] turned out to be 63%. In series [3], this molecule registered a logP of 4.6. Moreover, the UI in the series with Rattus norvegicus [4] turned out to be 3.5 mm.

For the molecule `COc1ccc2c(c1)c(CC(=O)Oc1ccc(CCO)cc1)c(C)n2C(=O)c1ccc(Cl)cc1`, the IC50 in series [1] is greater than 100 µM. The Activity in the series with Rattus norvegicus [6] was found to be 61.3%. Moreover, in the series on Rattus norvegicus [7], the UI was 9.6 mm.

With `CC(=O)Oc1ccccc1C(=O)O` [ASPIRIN], the Activity in the series with Rattus norvegicus [2] turned out to be 50%. The ED50 with Rattus norvegicus [8] amounted to 700 µmol/kg. In series [3], this molecule had a lipophilicity (logP) of 1.2. Moreover, the UI in the series with Rattus norvegicus [4] is 57.4 mm.

For `CC(C)Cc1ccc(C(C)C(=O)O)cc1` (stereo not given) [IBUPROFEN], in the series with Rattus norvegicus [5], the Activity came to 50%. Besides, the ED50 with Rattus norvegicus [8] is 300 µmol/kg. The molecule further returned a logP in series [3] of 3.7.

As for `COc1ccc2c(c1)c(CC(=O)O)c(C)n2C(=O)c1ccc(Cl)cc1` [INDOMETHACIN], in the series on Rattus norvegicus [6], the Activity stood at 38.3%. In addition, the UI in the series on Rattus norvegicus [7] is 34.4 mm.

These data come from ChEMBL document CHEMBL1955816, “Nitric oxide release is not required to decrease the ulcerogenic profile of nonsteroidal anti-inflammatory drugs” (J Med Chem, 2012).
